{"source": "ChEMBL document CHEMBL1154968", "about": "“Tellimagrandin I, HCV invasion inhibitor from Rosae Rugosae Flos” (Bioorg Med Chem Lett, 2010)", "key": {"Hepatitis C virus [1]": {"system": "Hepatitis C virus", "assay": "Antiviral activity against G envelope protein expressing HCV infected in HepG2 cells assessed as inhibition of viral invasion at 1 uM after 24 hrs by SEAP reporter gene assay", "type": "functional, Hepacivirus hominis", "details": "HepG2, 24 h", "how_it_was_run": "(§1)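 HepG2 cells seeded at 9.0 × 10⁴ cells/mL in DMEM with 10% FBS were grown 24 h at 37 °C under 5% CO₂. Samples in DMSO were diluted in medium (final DMSO 1.0%) and added 1 h before inoculation. After a further 24 h, supernatant SEAP activity was read by fluorescence.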"}, "Hepatitis C virus [2]": {"system": "Hepatitis C virus", "assay": "Antiviral activity against E1 and E2 envelope protein expressing HCV infected in HepG2 cells assessed as inhibition of viral invasion at 1 uM after 24 hrs by SEAP reporter gene assay", "type": "functional, Hepacivirus hominis", "details": "HepG2, 24 h", "how_it_was_run": "as §1"}, "Hepatitis C virus [3]": {"system": "Hepatitis C virus", "assay": "Antiviral activity against G envelope protein expressing HCV infected in HepG2 cells assessed as inhibition of viral invasion at 3 uM after 24 hrs by SEAP reporter gene assay", "type": "functional, Hepacivirus hominis", "details": "HepG2, 24 h", "how_it_was_run": "as §1"}, "Hepatitis C virus [4]": {"system": "Hepatitis C virus", "assay": "Antiviral activity against E1 and E2 envelope protein expressing HCV infected in HepG2 cells assessed as inhibition of viral invasion at 10 uM after 24 hrs by SEAP reporter gene assay", "type": "functional, Hepacivirus hominis", "details": "HepG2, 24 h", "how_it_was_run": "as §1"}, "Hepatitis C virus [5]": {"system": "Hepatitis C virus", "assay": "Antiviral activity against G envelope protein expressing HCV infected in HepG2 cells assessed as inhibition of viral invasion at 10 uM after 24 hrs by SEAP reporter gene assay", "type": "functional, Hepacivirus hominis", "details": "HepG2, 24 h", "how_it_was_run": "as §1"}, "Hepatitis C virus [6]": {"system": "Hepatitis C virus", "assay": "Antiviral activity against E1 and E2 envelope protein expressing HCV infected in HepG2 cells assessed as inhibition of viral invasion at 3 uM after 24 hrs by SEAP reporter gene assay", "type": "functional, Hepacivirus hominis", "details": "HepG2, 24 h", "how_it_was_run": "as §1"}, "[7]": {"assay": "Growth inhibition of human HepG2 cells at 10 uM", "type": "cell-based", "details": "read-out: GI"}}, "data": [{"smiles": "O=C(OC[C@H]1OC(O)[C@H](OC(=O)c2cc(O)c(O)c(O)c2)[C@@H](OC(=O)c2cc(O)c(O)c(O)c2)[C@@H]1OC(=O)c1cc(O)c(O)c(O)c1)c1cc(O)c(O)c(O)c1", "note": "(stereo not given in full)", "values": [{"measurement": "inhibition at 1 µM", "setting": "Hepatitis C virus [1]", "value": 16, "unit": "%"}, {"measurement": "inhibition at 1 µM", "setting": "Hepatitis C virus [2]", "value": 9.1, "unit": "%"}, {"measurement": "inhibition at 3 µM", "setting": "Hepatitis C virus [3]", "value": 40.7, "unit": "%"}, {"measurement": "inhibition at 10 µM", "setting": "Hepatitis C virus [4]", "value": 43.7, "unit": "%"}, {"measurement": "inhibition at 10 µM", "setting": "Hepatitis C virus [5]", "value": 51.2, "unit": "%"}, {"measurement": "inhibition at 3 µM", "setting": "Hepatitis C virus [6]", "value": 20.8, "unit": "%"}]}, {"smiles": "O=C1OC[C@H]2OC(O)[C@@H]3OC(=O)c4cc(O)c(O)c(O)c4-c4c(cc(O)c(O)c4O)C(=O)O[C@H]3[C@@H]2OC(=O)c2cc(O)c(O)c(O)c2-c2c1cc(O)c(O)c2O", "note": "(stereo not given in full) [PEDUNCULAGIN]", "values": [{"measurement": "inhibition at 1 µM", "setting": "Hepatitis C virus [1]", "value": 9.4, "unit": "%"}, {"measurement": "inhibition at 1 µM", "setting": "Hepatitis C virus [2]", "value": 14.6, "unit": "%"}, {"measurement": "inhibition at 3 µM", "setting": "Hepatitis C virus [3]", "value": 14.8, "unit": "%"}, {"measurement": "inhibition at 10 µM", "setting": "Hepatitis C virus [4]", "value": 81.1, "unit": "%"}, {"measurement": "inhibition at 10 µM", "setting": "Hepatitis C virus [5]", "value": 30.9, "unit": "%"}, {"measurement": "inhibition at 3 µM", "setting": "Hepatitis C virus [6]", "value": 58.8, "unit": "%"}]}, {"smiles": "O=C(O[C@@H]1O[C@@H]2COC(=O)c3cc(O)c(O)c(O)c3-c3c(cc(O)c(O)c3O)C(=O)O[C@H]2[C@H](OC(=O)c2cc(O)c(O)c(O)c2)[C@H]1OC(=O)c1cc(O)c(O)c(O)c1)c1cc(O)c(O)c(O)c1", "note": "[EUGENIIN]", "values": [{"measurement": "inhibition at 1 µM", "setting": "Hepatitis C virus [1]", "value": 17.2, "unit": "%"}, {"measurement": "inhibition at 1 µM", "setting": "Hepatitis C virus [2]", "value": 18.4, "unit": "%"}, {"measurement": "inhibition at 3 µM", "setting": "Hepatitis C virus [3]", "value": 21.2, "unit": "%"}, {"measurement": "inhibition at 10 µM", "setting": "Hepatitis C virus [4]", "value": 92.8, "unit": "%"}, {"measurement": "inhibition at 10 µM", "setting": "Hepatitis C virus [5]", "value": 35.7, "unit": "%"}, {"measurement": "inhibition at 3 µM", "setting": "Hepatitis C virus [6]", "value": 51.3, "unit": "%"}]}, {"smiles": "O=C(OC[C@H]1O[C@@H](OC(=O)c2cc(O)c(O)c(O)c2)[C@H](OC(=O)c2cc(O)c(O)c(O)c2)[C@@H](OC(=O)c2cc(O)c(O)c(O)c2)[C@@H]1OC(=O)c1cc(O)c(O)c(O)c1)c1cc(O)c(O)c(O)c1", "note": "[PENTAGALLOYL GLUCOSE]", "values": [{"measurement": "inhibition at 1 µM", "setting": "Hepatitis C virus [1]", "value": 5, "unit": "%"}, {"measurement": "inhibition at 1 µM", "setting": "Hepatitis C virus [2]", "value": 4.2, "unit": "%"}, {"measurement": "inhibition at 3 µM", "setting": "Hepatitis C virus [3]", "value": 22.8, "unit": "%"}, {"measurement": "inhibition at 10 µM", "setting": "Hepatitis C virus [4]", "value": 72.3, "unit": "%"}, {"measurement": "inhibition at 10 µM", "setting": "Hepatitis C virus [5]", "value": 40.7, "unit": "%"}, {"measurement": "inhibition at 3 µM", "setting": "Hepatitis C virus [6]", "value": 28.9, "unit": "%"}]}, {"smiles": "O=C(O[C@H]1[C@@H]2OC(=O)c3cc(O)c(O)c(O)c3-c3c(cc(O)c(O)c3O)C(=O)OC[C@H]2OC(O)[C@@H]1OC(=O)c1cc(O)c(O)c(O)c1)c1cc(O)c(O)c(O)c1", "note": "(stereo not given in full) [Tellimagrandin I]", "values": [{"measurement": "inhibition at 10 µM", "setting": "[7]", "value": 15.6, "unit": "%"}]}]}
